Source: ChEMBL document CHEMBL1127478 (J Med Chem, 1994)
Residues, ends and D or L forms follow the SMILES beside them.

Tests used:
Vasopressin V2 receptor = Vasopressin V2 receptor (Bos taurus, UniProt P48044); assay: Inhibition of radioligand [3H]AVP binding to V2 receptor in bovine kidney inner medulla membrane
Summary of the method: (§1)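 Competition binding with 10 nM [3H]AVP (17.4 Ci/mmol) and varying concentrations of unlabeled peptide. V1 used rat liver plasma membranes prepared by two-phase polymer separation. V2 used bovine kidney inner medulla membranes prepared by differential centrifugation. Kd came from a weighted nonlinear least-squares fit to logistic curves.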

Vasopressin V1 receptor = Vasopressin V1 receptor (Rattus norvegicus, UniProt P48974+P30560); assay: Inhibition of radioligand [3H]AVP binding to V1 receptor in rat liver plasma membrane; format: cell membranes; summary of the method: as §1
Rattus norvegicus [1] = species: Rattus norvegicus; assay: In vitro antiuterotonic activity in rat oxytocic bioassay in the presence of 1 mM Mg2+; format: functional; conditions: read-out: pA2 (converted)
Summary of the method: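 Isolated rat uterus in medium containing 1 mM Mg2+, with oxytocin-induced contractions challenged by the antagonist.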

Rattus norvegicus [2] = assay: In vivo antiuterotonic activity in the rat uterotonic assay; format: functional, organism-based; conditions: read-out: pA2 (converted)
Rattus norvegicus [3] = species: Rattus norvegicus; assay: In vitro antiuterotonic activity in rat oxytocic bioassay in the absence of Mg2+; format: functional; conditions: read-out: pA2 (converted)
Rattus norvegicus [4] = species: Rattus norvegicus; assay: Inhibition of pressor response to exogenous AVP in the pitched rat preparation; format: functional, organism-based; conditions: read-out: pA2 (converted)
Summary of the method: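 Pressor test in pitched rats. Reported as the negative decadic log of the effective dose (mol/kg) that reduces the effect of a 1×10^-5 mg AVP dose to the level of […] AVP. Values are mean ± SE.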

[5] = Selectivity aUT/aP ratio of the compound; format: functional
Summary of the method: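 Reciprocal of the ratio of effective doses in the uterotonic in vitro test (mol/L) and the pressor test (mol/kg). Where given in parentheses, the reciprocal of the ratio of the uterotonic in vivo dose (mol/kg) to the pressor dose (mol/kg).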

Vasopressin V2 receptor, sequence (P48044 whole entry): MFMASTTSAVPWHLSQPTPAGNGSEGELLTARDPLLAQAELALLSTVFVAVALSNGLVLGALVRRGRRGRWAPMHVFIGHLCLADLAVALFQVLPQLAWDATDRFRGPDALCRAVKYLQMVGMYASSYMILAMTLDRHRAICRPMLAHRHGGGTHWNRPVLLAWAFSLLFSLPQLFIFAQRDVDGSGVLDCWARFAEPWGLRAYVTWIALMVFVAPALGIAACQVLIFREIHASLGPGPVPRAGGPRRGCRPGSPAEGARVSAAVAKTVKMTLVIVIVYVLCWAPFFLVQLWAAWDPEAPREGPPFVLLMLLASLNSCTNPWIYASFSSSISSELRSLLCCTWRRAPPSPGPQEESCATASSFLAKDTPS

SMILES	Kd (Vasopressin V2 receptor)	Kd (Vasopressin V1 receptor)	Kb (Rattus norvegicus [1])	Kb (Rattus norvegicus [2])	Kb (Rattus norvegicus [3])	Kb (Rattus norvegicus [4])	Ratio [5]
CC[C@H](C)[C@@H]1NC(=O)[C@@H](Cc2c[nH]c3ccccc23)NC(=O)CC2(CCCCC2)SSC[C@@H](C(=O)N(C)CC(=O)N[C@@H](CCCN=C(N)N)C(=O)NCC(N)=O)NC(=O)[C@H](CC(N)=O)NC(=O)[C@H](CCC(N)=O)NC1=O (HELM PEPTIDE1{[dW].I.Q.N.C.[Sar].R.G.[am]}|CHEM1{[O=C(CC1(S[*:2])CCCCC1)[*:1]]}$PEPTIDE1,CHEM1,1:R1-1:R1|PEPTIDE1,CHEM1,5:R3-1:R2$$$V2.0)	300000 nM	3.8 nM	20 nM	31.6 nM	12.6 nM	31.6 nM	–
NC(=O)CC[C@@H]1NC(=O)[C@H](Cc2ccccc2)NC(=O)[C@H](Cc2ccc(O)cc2)NC(=O)CC2(CCCCC2)SSC[C@H](C(=O)N2CCC[C@H]2C(=O)N[C@@H](CCCN=C(N)N)C(=O)NCC(N)=O)NC(=O)[C@H](CC(N)=O)NC1=O	–	–	–	–	–	–	0.6
CCOc1ccc(CC2NC(=O)CC3(CCCCC3)SSC[C@H](C(=O)N(C)CC(=O)N[C@@H](CCCN=C(N)N)C(=O)NCC(N)=O)NC(=O)[C@H](CC(N)=O)NC(=O)[C@H](CCC(N)=O)NC(=O)[C@H]([C@@H](C)CC)NC2=O)cc1 (stereo in doubt)	35 nM	13.1 nM	7.94 nM	31.6 nM	5.01 nM	398 nM	80
CC[C@H](C)[C@@H]1NC(=O)C(Cc2ccccc2)NC(=O)CCSSC[C@H](C(=O)N(C)CC(=O)N[C@@H](CCCN=C(N)N)C(=O)NCC(N)=O)NC(=O)[C@H](CC(N)=O)NC(=O)[C@H](CCC(N)=O)NC1=O (stereo in doubt) [listing 1 of 2 here]	–	–	10 nM	39.8 nM	5.01 nM	398 nM	–
CN(CC(=O)N[C@@H](CCCN=C(N)N)C(=O)NCC(N)=O)C(=O)[C@@H]1CSSC2(CCCCC2)CC(=O)N[C@@H](Cc2ccc(O)cc2)C(=O)N[C@@H](Cc2ccccc2)C(=O)N[C@@H](CCC(N)=O)C(=O)N[C@@H](CC(N)=O)C(=O)N1	–	–	–	–	112 nM	11.7 nM	–
CC[C@H](C)[C@@H]1NC(=O)C(Cc2ccccc2)NC(=O)CCSSC[C@H](C(=O)N(C)CC(=O)N[C@@H](CCCN=C(N)N)C(=O)NCC(N)=O)NC(=O)[C@H](CC(N)=O)NC(=O)[C@H](CCC(N)=O)NC1=O (stereo in doubt) [listing 2 of 2 here]	421 nM	50.1 nM	–	–	–	–	–
CC[C@H](C)[C@@H]1NC(=O)C(Cc2ccccc2)NC(=O)CC2(CCCCC2)SSC[C@H](C(=O)N(C)CC(=O)N[C@@H](CCCN=C(N)N)C(=O)NCC(N)=O)NC(=O)[C@H](CC(N)=O)NC(=O)[C@H](CCC(N)=O)NC1=O (stereo in doubt)	311 nM	8.28 nM	10 nM	39.8 nM	10 nM	100 nM	10
CC[C@H](C)[C@@H]1NC(=O)[C@@H](Cc2ccc(OC)cc2)NC(=O)CC2(CCCCC2)SSC[C@@H](C(=O)N2CCC[C@H]2C(=O)N[C@@H](CCCN)C(=O)NCC(N)=O)NC(=O)[C@H](CC(N)=O)NC(=O)[C@H](CCC(N)=O)NC1=O	–	–	–	–	3.02 nM	11 nM	–
CN(CC(=O)N[C@@H](CCCN=C(N)N)C(=O)NCC(N)=O)C(=O)[C@@H]1CSSC2(CCCCC2)CC(=O)NC(Cc2ccccc2)C(=O)NC(Cc2ccccc2)C(=O)N[C@@H](CCC(N)=O)C(=O)N[C@@H](CC(N)=O)C(=O)N1 (stereo in doubt)	98 nM	0.96 nM	–	25.1 nM	7.94 nM	15.8 nM	2

Continued, in another order:

Kd (Vasopressin V2 receptor)	Kd (Vasopressin V1 receptor)	SMILES	Kb (Rattus norvegicus [1])	Kb (Rattus norvegicus [2])	Kb (Rattus norvegicus [3])	Kb (Rattus norvegicus [4])	Ratio [5]
240 nM	0.59 nM	CN(CC(=O)N[C@@H](CCCNC(=N)N)C(=O)NCC(N)=O)C(=O)[C@@H]1CSSC2(CCCCC2)CC(=O)N[C@@H](Cc2ccc(O)cc2)C(=O)N[C@@H](Cc2ccccc2)C(=O)N[C@@H](CCC(N)=O)C(=O)N[C@@H](CC(N)=O)C(=O)N1	–	–	–	–	–
29 nM	0.32 nM	CCOc1ccc(CC2NC(=O)CC3(CCCCC3)SSC[C@@H](C(=O)N(C)CC(=O)N[C@@H](CCCN=C(N)N)C(=O)NCC(N)=O)NC(=O)[C@H](CC(N)=O)NC(=O)[C@H](CCC(N)=O)NC(=O)[C@H](Cc3ccccc3)NC2=O)cc1 (stereo in doubt)	–	79.4 nM	3.98 nM	10 nM	2.5
811 nM	2 nM	CC[C@H](C)[C@@H]1NC(=O)[C@@H](Cc2ccc(OC)cc2)NC(=O)CC2(CCCCC2)SSC[C@@H](C(=O)N(C)CC(=O)N[C@@H](CCCN=C(N)N)C(=O)NCC(N)=O)NC(=O)[C@H](CC(N)=O)NC(=O)[C@H](CCC(N)=O)NC1=O	6.31 nM	31.6 nM	2.51 nM	20 nM	–
182 nM	8.28 nM	CC[C@H](C)C1NC(=O)CC2(CCCCC2)SSC[C@@H](C(=O)N(C)CC(=O)N[C@@H](CCCN=C(N)N)C(=O)NCC(N)=O)NC(=O)[C@H](CC(N)=O)NC(=O)[C@H](CCC(N)=O)NC(=O)[C@H](Cc2ccccc2)NC1=O (stereo in doubt)	100 nM	251 nM	31.6 nM	63.1 nM	–
230 nM	0.22 nM	CN(CC(=O)N[C@@H](CCCN=C(N)N)C(=O)NCC(N)=O)C(=O)[C@@H]1CSSC2(CCCCC2)CC(=O)NC(Cc2ccc(O)cc2)C(=O)N[C@@H](Cc2ccccc2)C(=O)N[C@@H](CCC(N)=O)C(=O)N[C@@H](CC(N)=O)C(=O)N1 (stereo in doubt)	–	100 nM	10 nM	10 nM	–
